# Assay results published in ChEMBL document CHEMBL4177600, “Identification of novel PI3K inhibitors through a scaffold hopping strategy” (Bioorg Med Chem Lett, 2017).
# Tests used:
# [1] = molecular target: Phosphatidylinositol 4,5-bisphosphate 3-kinase catalytic subunit gamma isoform (Homo sapiens, UniProt P48736); assay: Inhibition of recombinant full-length human N-terminal His6-tagged p110gamma expressed in baculovirus infected Sf21 insect cells using PIP2 as substrate by HTRF assay; conditions: read-out: Ki(app)
# [2] = molecular target: PI3-kinase p110-alpha/p85-alpha (Homo sapiens, UniProt P42336); assay: Inhibition of full-length human P110alpha (1 to 1068 residues)/N-terminal GST-fused p85alpha (1 to 724 residues) expressed in baculovirus expression system by ADP Hunter assay; conditions: read-out: Ki(app)
# PI3-kinase p110-alpha/p85-alpha, sequence (P27986 whole entry, the tested form may be a part): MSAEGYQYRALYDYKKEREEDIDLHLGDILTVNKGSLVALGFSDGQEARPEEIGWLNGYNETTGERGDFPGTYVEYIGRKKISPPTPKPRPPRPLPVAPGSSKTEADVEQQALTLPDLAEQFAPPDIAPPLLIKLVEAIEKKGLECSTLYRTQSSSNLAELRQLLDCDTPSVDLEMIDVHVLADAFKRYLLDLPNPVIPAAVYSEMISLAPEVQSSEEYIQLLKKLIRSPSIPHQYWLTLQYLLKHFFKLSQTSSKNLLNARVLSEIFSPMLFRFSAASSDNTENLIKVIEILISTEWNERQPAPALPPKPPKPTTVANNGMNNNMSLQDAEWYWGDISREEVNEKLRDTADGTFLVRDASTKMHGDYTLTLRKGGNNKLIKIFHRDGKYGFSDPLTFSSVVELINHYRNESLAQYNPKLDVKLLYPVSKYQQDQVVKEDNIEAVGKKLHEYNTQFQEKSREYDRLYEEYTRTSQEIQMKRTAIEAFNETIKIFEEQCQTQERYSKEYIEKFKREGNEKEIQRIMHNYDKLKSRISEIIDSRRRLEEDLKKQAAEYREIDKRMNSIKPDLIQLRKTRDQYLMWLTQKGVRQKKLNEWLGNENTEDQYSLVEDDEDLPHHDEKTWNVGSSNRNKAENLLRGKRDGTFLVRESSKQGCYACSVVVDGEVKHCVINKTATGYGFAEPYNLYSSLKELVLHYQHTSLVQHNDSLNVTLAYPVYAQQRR
# PI3-kinase p110-alpha/p85-alpha, sequence (P42336 whole entry, the tested form may be a part): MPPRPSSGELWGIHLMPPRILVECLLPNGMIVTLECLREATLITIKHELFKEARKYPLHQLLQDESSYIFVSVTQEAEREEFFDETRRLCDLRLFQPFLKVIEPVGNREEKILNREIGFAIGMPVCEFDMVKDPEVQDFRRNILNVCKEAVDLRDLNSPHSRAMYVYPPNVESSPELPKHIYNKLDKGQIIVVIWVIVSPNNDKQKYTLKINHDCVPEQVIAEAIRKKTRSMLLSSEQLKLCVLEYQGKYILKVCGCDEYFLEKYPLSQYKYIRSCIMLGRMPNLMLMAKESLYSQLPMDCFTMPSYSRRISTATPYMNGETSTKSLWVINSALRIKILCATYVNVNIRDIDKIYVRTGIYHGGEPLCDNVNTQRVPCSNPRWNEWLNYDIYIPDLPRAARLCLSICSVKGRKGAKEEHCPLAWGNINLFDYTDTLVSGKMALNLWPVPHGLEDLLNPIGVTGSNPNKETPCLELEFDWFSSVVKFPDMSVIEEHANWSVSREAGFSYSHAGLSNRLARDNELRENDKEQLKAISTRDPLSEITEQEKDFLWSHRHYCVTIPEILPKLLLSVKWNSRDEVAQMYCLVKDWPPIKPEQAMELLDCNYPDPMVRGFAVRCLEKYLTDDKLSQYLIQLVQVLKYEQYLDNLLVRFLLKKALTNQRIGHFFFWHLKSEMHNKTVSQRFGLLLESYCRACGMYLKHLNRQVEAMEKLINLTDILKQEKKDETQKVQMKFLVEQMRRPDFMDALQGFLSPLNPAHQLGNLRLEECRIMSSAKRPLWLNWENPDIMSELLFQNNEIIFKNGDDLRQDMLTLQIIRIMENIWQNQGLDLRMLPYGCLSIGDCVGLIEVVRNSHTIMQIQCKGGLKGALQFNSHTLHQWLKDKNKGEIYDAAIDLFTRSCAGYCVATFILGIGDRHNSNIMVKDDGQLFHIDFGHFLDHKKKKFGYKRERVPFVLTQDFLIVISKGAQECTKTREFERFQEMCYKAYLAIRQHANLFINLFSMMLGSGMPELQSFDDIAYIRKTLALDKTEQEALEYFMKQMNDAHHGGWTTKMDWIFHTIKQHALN
# [3] = Inhibition of PI3K in serum-stimulated human U2OS cells assessed as decrease in AKT1 phosphorylation at S473 by C-ELISA; assay type: cell-based
# Outline: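 U2OS osteosarcoma cells grown in 0.1% FBS, then serum-stimulated; endogenous phospho-Akt1 (Ser473) quantified by cell ELISA with chemiluminescent substrate. EC50 from sigmoid dose-response fit; two independent experiments in duplicate.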
# [4] = molecular target: Serine/threonine-protein kinase Chk2 (Homo sapiens) (UniProt O96017); assay: Inhibition of CHK2 (unknown origin) at 1 uM relative to control
# Serine/threonine-protein kinase Chk2 (Homo sapiens), sequence (O96017 whole entry): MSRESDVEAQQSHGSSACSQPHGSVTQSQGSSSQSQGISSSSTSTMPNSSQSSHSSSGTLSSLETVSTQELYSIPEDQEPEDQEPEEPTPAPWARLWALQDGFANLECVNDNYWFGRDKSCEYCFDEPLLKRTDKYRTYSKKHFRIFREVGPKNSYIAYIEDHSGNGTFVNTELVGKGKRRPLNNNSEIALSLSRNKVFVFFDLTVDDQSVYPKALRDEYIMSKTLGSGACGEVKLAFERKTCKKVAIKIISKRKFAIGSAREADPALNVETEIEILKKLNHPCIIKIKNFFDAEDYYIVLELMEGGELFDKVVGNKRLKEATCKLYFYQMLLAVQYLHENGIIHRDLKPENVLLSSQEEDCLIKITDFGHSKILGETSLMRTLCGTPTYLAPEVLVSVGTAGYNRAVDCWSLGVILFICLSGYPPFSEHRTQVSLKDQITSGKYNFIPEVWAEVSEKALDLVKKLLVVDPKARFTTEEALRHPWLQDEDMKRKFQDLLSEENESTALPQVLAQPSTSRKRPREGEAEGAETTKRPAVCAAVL
# Outline: (§1)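 Kinase panel of 24 enzymes, each tested at 1 µM; percent inhibition reported as the average of two independent data points.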
# [5] = molecular target: CDK8/Cyclin C (Homo sapiens) (UniProt P49336+P24863); assay: Inhibition of recombinant human N-terminal GST/HIS6-tagged CDK8 (M1 to Y463 residues)/human N-terminal His6-tagged Cyclin C (M1 to S283 residues) expressed in Sf9 insect cells at 1 uM using RBER-IRStide as substrate by fliter binding assay relative to control; outline: as §1
# [6] = molecular target: Fibroblast growth factor receptor 1 (Homo sapiens) (UniProt P11362); assay: Inhibition of recombinant human N-terminal GST/His6-tagged FGFR1 (G400 to R820 residues) expressed in Sf9 insect cells at 1 uM using poly(Glu,Tyr)4:1 as substrate by filter binding method relative to control; outline: as §1
# Fibroblast growth factor receptor 1 (Homo sapiens), sequence (P11362 22-822 limits assumed): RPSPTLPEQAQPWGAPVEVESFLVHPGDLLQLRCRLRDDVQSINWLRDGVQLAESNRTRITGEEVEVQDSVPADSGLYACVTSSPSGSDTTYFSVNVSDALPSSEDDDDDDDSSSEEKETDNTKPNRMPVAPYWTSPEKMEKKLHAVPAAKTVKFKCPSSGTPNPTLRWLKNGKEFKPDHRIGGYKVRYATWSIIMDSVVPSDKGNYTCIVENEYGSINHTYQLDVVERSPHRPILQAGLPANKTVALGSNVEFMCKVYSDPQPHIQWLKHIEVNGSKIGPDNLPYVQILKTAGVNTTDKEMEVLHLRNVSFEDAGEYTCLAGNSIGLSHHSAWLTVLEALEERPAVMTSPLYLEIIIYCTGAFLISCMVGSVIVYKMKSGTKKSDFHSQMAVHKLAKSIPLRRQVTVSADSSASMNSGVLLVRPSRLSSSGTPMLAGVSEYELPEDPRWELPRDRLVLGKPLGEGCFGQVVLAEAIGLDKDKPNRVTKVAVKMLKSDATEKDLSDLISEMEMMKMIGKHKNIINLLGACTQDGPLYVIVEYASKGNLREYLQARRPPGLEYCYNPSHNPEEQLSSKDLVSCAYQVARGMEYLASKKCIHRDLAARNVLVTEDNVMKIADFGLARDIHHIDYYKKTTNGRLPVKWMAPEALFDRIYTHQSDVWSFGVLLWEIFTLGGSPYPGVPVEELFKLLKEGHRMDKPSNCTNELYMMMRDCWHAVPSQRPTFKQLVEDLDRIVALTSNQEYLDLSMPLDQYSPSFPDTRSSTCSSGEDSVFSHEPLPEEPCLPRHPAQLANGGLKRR
# [7] = molecular target: Insulin receptor (Homo sapiens) (UniProt P06213); assay: Inhibition of recombinant human N-terminal GST-tagged INSR (G989 to S1382 residues) expressed in baculovirus infected Sf9 cells at 1 uM using Poly(Ala,Glu,Lys,Tyr)6:2:5:1 as substrate by filter binding method relative to control; outline: as §1
# [8] = molecular target: Mast/stem cell growth factor receptor Kit (Homo sapiens) (UniProt P10721); assay: Inhibition of recombinant human N-terminal GST/His6-tagged KIT (T544 to V976 residues) expressed in Sf9 insect cells at 1 uM using TRK-C-derived peptide as substrate by filter binding method relative to control; outline: as §1
# [9] = molecular target: Hepatocyte growth factor receptor (Homo sapiens) (UniProt P08581); assay: Inhibition of recombinant human N-terminal GST/His6-tagged MET (K956 to S1390 residues) expressed in Sf9 insect cells at 1 uM using TRK-C-derived peptide as substrate by filter binding method relative to control
# Outline: (§2)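 Single-point screen at 1 µM in a 24-kinase panel run externally; each value is the average of two independent data points. The detailed assay conditions are given only on the provider's site.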
# [10] = molecular target: Serine/threonine-protein kinase PAK 1 (Homo sapiens) (UniProt Q13153); assay: Inhibition of recombinant human N-terminal GST/His6-tagged PAK1 (M1 to H545 residues) expressed in Sf9 insect cells at 1 uM using tetra(LRRWSLG) as substrate by filter binding method relative to control; outline: as §2
# [11] = molecular target: Ribosomal protein S6 kinase alpha-1 (Homo sapiens) (UniProt Q15418); assay: Inhibition of RPS6KA1 (unknown origin) at 1 uM relative to control; outline: as §1
# [12] = molecular target: Proto-oncogene tyrosine-protein kinase Src (Homo sapiens) (UniProt P12931); assay: Inhibition of human SRC at 1 uM using poly(Glu,Tyr)4:1 as substrate by filter binding method relative to control; outline: as §1
# [13] = molecular target: Vascular endothelial growth factor receptor 2 (Homo sapiens) (UniProt P35968); assay: Inhibition of recombinant human N-terminal GST-tagged VEGFR2 (D807 to V1356 residues) expressed in Sf9 insect cells at 1 uM using Poly(Glu:Tyr)4:1 as substrate by filter binding method relative to control; outline: as §1
# Vascular endothelial growth factor receptor 2 (Homo sapiens), sequence (P35968 whole entry, the tested form may be a part): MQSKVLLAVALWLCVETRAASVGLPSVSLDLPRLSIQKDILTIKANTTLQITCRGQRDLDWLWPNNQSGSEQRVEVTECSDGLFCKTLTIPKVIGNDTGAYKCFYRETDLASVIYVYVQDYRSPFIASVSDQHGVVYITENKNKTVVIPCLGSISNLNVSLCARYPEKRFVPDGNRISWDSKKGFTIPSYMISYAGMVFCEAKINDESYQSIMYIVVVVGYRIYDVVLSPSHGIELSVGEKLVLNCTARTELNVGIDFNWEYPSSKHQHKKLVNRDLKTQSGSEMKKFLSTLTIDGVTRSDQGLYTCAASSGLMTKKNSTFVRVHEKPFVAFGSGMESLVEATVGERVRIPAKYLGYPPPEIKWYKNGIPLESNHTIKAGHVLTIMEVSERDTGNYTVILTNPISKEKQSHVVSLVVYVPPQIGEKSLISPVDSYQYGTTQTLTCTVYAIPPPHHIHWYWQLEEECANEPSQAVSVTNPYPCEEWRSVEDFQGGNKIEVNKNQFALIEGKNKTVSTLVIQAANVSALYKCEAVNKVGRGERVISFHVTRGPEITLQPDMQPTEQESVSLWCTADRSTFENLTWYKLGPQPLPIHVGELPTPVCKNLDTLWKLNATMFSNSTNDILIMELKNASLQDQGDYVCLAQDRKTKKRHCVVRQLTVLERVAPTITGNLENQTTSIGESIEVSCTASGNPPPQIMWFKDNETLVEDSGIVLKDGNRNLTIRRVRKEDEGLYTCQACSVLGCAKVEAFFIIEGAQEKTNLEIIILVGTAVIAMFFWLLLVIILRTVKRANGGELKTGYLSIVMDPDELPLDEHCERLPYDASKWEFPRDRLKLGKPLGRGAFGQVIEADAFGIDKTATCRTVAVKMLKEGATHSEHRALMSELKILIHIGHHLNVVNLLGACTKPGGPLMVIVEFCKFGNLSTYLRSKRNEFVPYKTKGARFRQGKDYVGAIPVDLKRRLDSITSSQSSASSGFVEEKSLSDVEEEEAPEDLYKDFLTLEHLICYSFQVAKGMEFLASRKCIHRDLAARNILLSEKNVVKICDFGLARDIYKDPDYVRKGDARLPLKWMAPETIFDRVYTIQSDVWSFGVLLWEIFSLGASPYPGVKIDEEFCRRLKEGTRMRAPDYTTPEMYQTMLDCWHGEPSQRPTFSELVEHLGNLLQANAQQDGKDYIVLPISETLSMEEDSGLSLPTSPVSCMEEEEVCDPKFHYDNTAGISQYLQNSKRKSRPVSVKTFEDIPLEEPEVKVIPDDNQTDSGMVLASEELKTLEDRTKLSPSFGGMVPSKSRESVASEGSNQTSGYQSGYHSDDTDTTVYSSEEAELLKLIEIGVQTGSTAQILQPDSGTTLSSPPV
# [14] = Stability in mouse liver microsomes assessed as parent compound remaining at 0.5 uM after 30 mins by LC-MS/MS analysis; assay type: ADME, microsome; conditions: read-out: Stability
# Outline: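 Single time-point stability assay: 0.5 µM compound, 0.5 mg/ml human or mouse liver microsomes in 0.1 M potassium phosphate pH 7.4, with NADPH-regenerating system, 30 min at 37 °C with shaking. Reaction quenched with acetonitrile/0.1% formic acid and centrifuged; supernatant analysed by LC-MS/MS. Reported as percent remaining; duplicates.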
# CYP1A2 = molecular target: T1, CYP1A2 (Homo sapiens, UniProt P05177); assay: Inhibition of CYP1A2 (unknown origin) at 10 uM relative to control; assay type: ADME
# T1 sequence (P05177 whole entry): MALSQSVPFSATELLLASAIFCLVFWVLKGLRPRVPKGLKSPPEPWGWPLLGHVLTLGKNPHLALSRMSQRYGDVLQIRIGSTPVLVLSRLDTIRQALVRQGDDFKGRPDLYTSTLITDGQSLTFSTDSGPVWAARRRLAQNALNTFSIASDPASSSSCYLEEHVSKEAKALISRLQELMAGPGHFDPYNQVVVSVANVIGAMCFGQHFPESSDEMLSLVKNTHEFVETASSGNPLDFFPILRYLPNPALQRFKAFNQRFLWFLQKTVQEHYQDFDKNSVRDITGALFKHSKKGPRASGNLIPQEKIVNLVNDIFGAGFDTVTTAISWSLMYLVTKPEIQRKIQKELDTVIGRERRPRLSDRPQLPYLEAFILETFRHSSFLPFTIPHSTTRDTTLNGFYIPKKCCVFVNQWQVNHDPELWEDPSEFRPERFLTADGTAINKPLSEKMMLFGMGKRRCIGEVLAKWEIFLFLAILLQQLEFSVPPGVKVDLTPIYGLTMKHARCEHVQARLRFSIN
# Outline: (§3)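 CYP1A2, 2C9, 2C19, 2D6 and 3A4 inhibition measured at 10 µM test compound in duplicate; percent inhibition reported.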
# CYP2C9 = CYP2C9 (Homo sapiens, UniProt P11712); assay: Inhibition of CYP2C9 (unknown origin) at 10 uM relative to control; assay type: ADME; outline: as §3
# CYP2C9, sequence (P11712 whole entry): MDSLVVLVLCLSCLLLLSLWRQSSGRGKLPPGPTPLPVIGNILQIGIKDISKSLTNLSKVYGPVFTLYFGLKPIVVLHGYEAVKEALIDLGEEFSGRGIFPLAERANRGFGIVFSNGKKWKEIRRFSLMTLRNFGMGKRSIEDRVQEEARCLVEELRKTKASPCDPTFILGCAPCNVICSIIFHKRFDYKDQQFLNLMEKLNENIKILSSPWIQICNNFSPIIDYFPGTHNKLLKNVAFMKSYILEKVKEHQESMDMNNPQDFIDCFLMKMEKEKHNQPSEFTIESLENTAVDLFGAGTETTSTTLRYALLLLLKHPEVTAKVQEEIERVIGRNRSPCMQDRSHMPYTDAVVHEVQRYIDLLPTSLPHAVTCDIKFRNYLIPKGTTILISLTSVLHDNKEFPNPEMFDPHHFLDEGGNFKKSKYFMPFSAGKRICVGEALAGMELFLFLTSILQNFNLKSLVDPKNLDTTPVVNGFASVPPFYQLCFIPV
# CYP3A4 = CYP3A4 (Homo sapiens, UniProt P08684); assay: Inhibition of CYP3A4 (unknown origin) at 10 uM relative to control; assay type: ADME; outline: as §3
# [15] = Kinetic solubility of the compound in phosphate buffered saline at pH 7.4 at 1 to 2 mg measured after 24 hrs by HPLC analysis; assay type: physicochemical; conditions: read-out: Kinetic_solubility
# Outline: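 Solid compound (1–2 mg) in 1 mL PBS, pH 7.4, inverted in test tubes for 24 h. Samples centrifuged, supernatant analysed by HPLC with diode-array detection, with peak area compared to a standard of known concentration. LC-MS/MS used when UV signal was too low or the chromophore poor. Reported in µM.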
Ki [1] [nM],Ki [2] [nM],EC50 [3] [nM],inhibition [4] [%],inhibition [5] [%],inhibition [6] [%],inhibition [7] [%],inhibition [8] [%],inhibition [9] [%],inhibition [10] [%],inhibition [11] [%],inhibition [12] [%],inhibition [13] [%],"remaining at 0.5 h, 0.5 µM [14] [%]",inhibition at 10 µM (CYP1A2) [%],inhibition at 10 µM (CYP2C9) [%],inhibition at 10 µM (CYP3A4) [%],solubility kinetic at 24 h [15] [µM],SMILES
49.1,0.99,30.5,< 25,< 25,< 25,< 25,< 25,< 25,< 25,< 25,< 25,< 25,100,< 25,< 25,< 25,10,CS(=O)(=O)N1CCN(Cc2cc3c(N4CCOCC4)nc(-c4cnc(N)nc4)cn3n2)CC1
42.4,5.5,68.6,< 25,< 25,< 25,< 25,< 25,< 25,< 25,< 25,< 25,< 25,96,< 25,< 25,< 25,100,CS(=O)(=O)N1CCN(Cc2nc3c(N4CCOCC4)nc(-c4cnc(N)nc4)c(Cl)n3n2)CC1
40.6,1.52,52.8,< 25,< 25,< 25,< 25,< 25,< 25,< 25,< 25,< 25,< 25,100,< 25,< 25,< 25,10,CS(=O)(=O)N1CCN(Cc2cn3nc(-c4cnc(N)nc4)nc(N4CCOCC4)c3n2)CC1
,1,87.2,< 25,< 25,< 25,< 25,< 25,< 25,< 25,< 25,< 25,< 25,100,< 25,< 25,< 25,100,CS(=O)(=O)N1CCN(Cc2nc3c(N4CCOCC4)nc(-c4cnc(N)nc4)cn3n2)CC1
